Each structure is given as a SMILES string. Calls of active or inactive are those of the source. No cut-off for these calls is given here.

The target in data set [1] is T1, Estrogen receptor (Homo sapiens) (UniProt P03372).
T1 sequence (whole entry): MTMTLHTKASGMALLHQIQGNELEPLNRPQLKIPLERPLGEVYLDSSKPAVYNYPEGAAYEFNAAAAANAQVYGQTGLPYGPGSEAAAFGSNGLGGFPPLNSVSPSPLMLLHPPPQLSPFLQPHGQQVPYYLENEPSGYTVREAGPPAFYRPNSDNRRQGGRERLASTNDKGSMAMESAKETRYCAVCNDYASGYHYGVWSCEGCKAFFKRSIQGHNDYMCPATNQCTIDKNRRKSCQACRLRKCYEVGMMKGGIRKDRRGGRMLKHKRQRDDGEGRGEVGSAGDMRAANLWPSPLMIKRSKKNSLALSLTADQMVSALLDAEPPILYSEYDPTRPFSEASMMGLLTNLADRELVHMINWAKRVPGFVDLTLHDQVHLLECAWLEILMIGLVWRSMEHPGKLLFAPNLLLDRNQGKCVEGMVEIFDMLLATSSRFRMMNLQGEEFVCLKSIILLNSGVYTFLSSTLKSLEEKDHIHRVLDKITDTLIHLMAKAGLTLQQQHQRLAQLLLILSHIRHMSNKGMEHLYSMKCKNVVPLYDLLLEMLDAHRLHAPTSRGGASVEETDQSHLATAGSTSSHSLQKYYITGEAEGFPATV
As to the kind of experiment: Binding affinity to recombinant human GFP-fused ERalpha LBD (301 to 553 residues) expressed in Escherichia coli BL21(DE3) in presence of 17beta-estradiol by ITC. The method, boiled down:
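ITC at 25 °C. 2 μL injections of 50 μM peptide into 5 μM ERα LBD in 50 mM Tris pH 8.0, 150 mM NaCl, 1 mM TCEP, 0.1 mM 17β-estradiol. Binding isotherm fitted for affinity.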
(In general: ITC needs no label: the signal is the heat of the interaction.)

Another data set has as its target T2, Progesterone receptor (Homo sapiens, UniProt P06401).
T2 sequence (P06401 whole entry): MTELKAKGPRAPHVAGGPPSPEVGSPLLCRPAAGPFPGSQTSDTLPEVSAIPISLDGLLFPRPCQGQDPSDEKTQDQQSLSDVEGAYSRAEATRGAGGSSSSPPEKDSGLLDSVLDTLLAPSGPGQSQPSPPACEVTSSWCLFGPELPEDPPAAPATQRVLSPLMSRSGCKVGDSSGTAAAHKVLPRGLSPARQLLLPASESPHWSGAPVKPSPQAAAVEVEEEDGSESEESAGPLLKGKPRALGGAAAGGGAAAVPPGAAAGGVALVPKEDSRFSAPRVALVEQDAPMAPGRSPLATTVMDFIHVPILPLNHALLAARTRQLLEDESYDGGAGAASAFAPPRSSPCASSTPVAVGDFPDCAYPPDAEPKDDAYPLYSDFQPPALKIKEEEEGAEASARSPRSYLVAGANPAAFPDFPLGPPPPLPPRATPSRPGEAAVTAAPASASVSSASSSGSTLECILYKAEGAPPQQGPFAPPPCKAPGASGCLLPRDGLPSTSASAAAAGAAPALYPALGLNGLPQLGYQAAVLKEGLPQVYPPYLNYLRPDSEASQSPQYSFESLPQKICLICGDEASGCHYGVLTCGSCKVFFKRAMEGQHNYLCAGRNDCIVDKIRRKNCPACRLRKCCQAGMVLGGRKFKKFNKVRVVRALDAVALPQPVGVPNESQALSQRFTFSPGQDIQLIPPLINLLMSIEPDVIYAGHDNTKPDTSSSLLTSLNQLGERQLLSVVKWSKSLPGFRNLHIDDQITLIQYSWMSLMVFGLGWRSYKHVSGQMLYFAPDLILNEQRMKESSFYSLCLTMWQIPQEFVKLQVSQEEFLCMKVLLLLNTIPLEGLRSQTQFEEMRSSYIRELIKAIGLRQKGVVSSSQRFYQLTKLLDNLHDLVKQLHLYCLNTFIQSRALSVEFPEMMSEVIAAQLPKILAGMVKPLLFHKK
As to the kind of experiment: Binding affinity to recombinant human GST-tagged PGR LBD (678 to 933 residues) expressed in Escherichia coli BL21 star(DE3) after 40 mins in presence of progesterone by fluorescence polarization assay. The method, boiled down:
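FITC-labelled peptide at 10 nM final with increasing GST-PgR LBD in 20 mM Tris-HCl pH 8.0, 150 mM NaCl, 5% glycerol, 1 mM TCEP plus 10 μM progesterone. 40 min dark incubation, polarization at 298 K (ex 480/em 535 nm). KD by nonlinear regression against protein concentration.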

The species entered for data set [2] is Homo sapiens. As to the kind of experiment: Selectivity ratio of Kd for recombinant human ERbeta LBD (259 to 498 residues) to Kd for recombinant human ERalpha LBD (301 to 553 residues). The method, boiled down:
(§1)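 Ratio of KD values, each from fluorescence polarization of 10 nM FITC-peptide titrated with the respective LBD after 40 min in the dark at 298 K, with the matching ligand in buffer (10 μM 17β-estradiol, progesterone or vitamin D3).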

Data set [3] can be described thus: Drug uptake in human U2OS cells assessed per million cells at 5 uM after 3 hrs by FACS analysis. The class given is ADME, cell-based. The method, boiled down: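 Adherent cells seeded overnight, then exposed to 5 μM FITC-labelled peptide or DMSO in FBS-free medium, 3 h, 37 °C. After PBS washes (three), about 10000 cells per sample analysed by flow cytometry; mean cellular fluorescence intensity calculated. More than two independent experiments, SEM.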
For orientation: In flow cytometry, cells or beads pass a laser one at a time.

Data set [4] is filed under the species Homo sapiens. The data set is described as follows: Selectivity ratio of Kd for recombinant human GST-tagged VDR LBD (156 to 453 residues) to Kd for recombinant human ERalpha LBD (301 to 553 residues). The method, boiled down: as §1

`CC[C@H](C)[C@@H]1NC(=O)C[C@H](NC(=O)[C@H](CCCNC(=N)N)NC(=O)CCNC(=S)Nc2ccc3c(c2)C(=O)OC32c3ccc(O)cc3Oc3cc(O)ccc32)C(=O)NCC(C(=O)N[C@@H](CCCNC(=N)N)C(=O)NC(CC(C)(C)C)C(=O)NC(CC(C)(C)C)C(=O)N[C@@H](CCC(N)=O)C(N)=O)NC(=O)C(CC(C)(C)C)NC1=O` (stereo not given in full): in data set [1], the outcome was Active. The dissociation constant Kd at Progesterone receptor came to 248 nM. The Selectivity ratio is 4.4 in the data set filed under Homo sapiens [2] and greater than 30 in the data set filed under Homo sapiens [4]. The Drug uptake entry in data set [3] is “Active”.

What is called Kd is the free concentration of one partner at which half of the binding sites on the other are occupied at equilibrium, for simple one-to-one binding.

The record behind these values is ChEMBL document CHEMBL4017549, “Structural Basis of Inhibition of ERα-Coactivator Interaction by High-Affinity N-Terminus Isoaspartic Acid Tethered Helical Peptides” (J Med Chem, 2017).
